Data published in EPA's CvTdb concentration-time database.

Experiments:
Mouse [1] = assay: concentration in plasma after dosing; settings: 3 h; dosed: 2-Hydroxy-4-methoxybenzophenone; 250 mg/kg; oral; Female; B6C3F1
Mouse [2] = assay: concentration in plasma after dosing; settings: 3 h; dosed: 2-Hydroxy-4-methoxybenzophenone; 50 mg/kg; iv; Female; B6C3F1
Rat [3] = assay: concentration in plasma after dosing; settings: dosed: 2-Hydroxy-4-methoxybenzophenone, 250 mg/kg, oral, Female, F344
Rat [4] = assay: concentration in plasma after dosing; settings: dosed: Nitrite, 80 mg/kg, oral, Female, F344
Rat [5] = assay: concentration in plasma after dosing; settings: 0.5 h; dosed: Nitrite; 40 mg/kg; oral; Male; F344
Rat [6] = assay: concentration in liver after dosing; settings: 1 h; dosed: Fluorotelomer alcohol 8+2; 24 mg/kg; oral; Male; Harlan Sprague Dawley
Rat [7] = assay: concentration in brain after dosing; settings: 24 h; dosed: Perfluorooctanoic acid; 12 mg/kg; oral; Male; Harlan Sprague Dawley
Rat [8] = assay: concentration in liver after dosing; settings: 1 h; dosed: Fluorotelomer alcohol 8+2; 80 mg/kg; oral; Female; Harlan Sprague Dawley
Rat [9] = assay: concentration in liver after dosing; settings: 192 h; dosed: Perfluorooctanoic acid; 12 mg/kg; oral; Male; Harlan Sprague Dawley
Rat [10] = assay: concentration in liver after dosing; settings: 3 h; dosed: Perfluorooctanoic acid; 80 mg/kg; oral; Female; Harlan Sprague Dawley
Rat [11] = assay: concentration in liver after dosing; settings: 12 h; dosed: Perfluorooctanoic acid; 80 mg/kg; oral; Female; Harlan Sprague Dawley
Rat [12] = assay: concentration in liver after dosing; settings: 0.5 h; dosed: Fluorotelomer alcohol 8+2; 80 mg/kg; oral; Female; Harlan Sprague Dawley
Rat [13] = assay: concentration in kidney after dosing; settings: 3 h; dosed: Perfluorooctanoic acid; 12 mg/kg; oral; Male; Harlan Sprague Dawley
Rat [14] = assay: concentration in plasma after dosing; settings: dosed: 678-39-7, 40 mg/kg, iv, Female, Harlan Sprague-Dawley
Rat [15] = assay: concentration in plasma after dosing; settings: dosed: Fluorotelomer alcohol 8+2, 12 mg/kg, oral, Male, Harlan Sprague Dawley
Rat [16] = assay: concentration in kidney after dosing; settings: 6 h; dosed: Perfluorooctanoic acid; 12 mg/kg; oral; Male; Harlan Sprague Dawley
Rat [17] = assay: concentration in kidney after dosing; settings: 1 h; dosed: Fluorotelomer alcohol 8+2; 80 mg/kg; oral; Female; Harlan Sprague Dawley
Rat [18] = assay: concentration in kidney after dosing; settings: 0.5 h; dosed: Fluorotelomer alcohol 8+2; 80 mg/kg; oral; Female; Harlan Sprague Dawley
Rat [19] = assay: concentration in plasma after dosing; settings: dosed: 678-39-7, 12 mg/kg, iv, Male, F344
Rat [20] = assay: concentration in plasma after dosing; settings: dosed: 678-39-7, 40 mg/kg, iv, Female, Harlan Sprague-Dawley; remark: listed apart in the source
Rat [21] = assay: concentration in plasma after dosing; settings: dosed: 678-39-7, 12 mg/kg, iv, Male, F344; remark: listed apart in the source
Rat [22] = assay: concentration in liver after dosing; settings: 1 h; dosed: Potassium Perfluorobutane Sulfonate; 20 mg/kg; oral; Female; Harlan Sprague Dawley
Rat [23] = assay: concentration in plasma after dosing; settings: 0.75 h; dosed: Potassium Perfluorobutane Sulfonate; 4 mg/kg; iv; Female; Harlan Sprague-Dawley
Rat [24] = assay: concentration in plasma after dosing; settings: 0.75 h; dosed: Potassium Perfluorobutane Sulfonate; 4 mg/kg; iv; Female; Harlan Sprague-Dawley; remark: listed apart in the source
Rat [25] = assay: concentration in plasma after dosing; settings: dosed: Potassium Perfluorobutane Sulfonate, 4 mg/kg, oral, Male, Harlan Sprague Dawley
human = assay: concentration in urine after dosing; negative times count back from the end of exposure; settings: dosed: methanol, inhalation, duration: 8 hr
Procedure, shortened: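 A PubMed search, classifier screening and manual review identified published in vivo toxicokinetic studies, which together with two structured collections supplied concentration-versus-time and amount-versus-time points. Points were mostly digitised from plot screenshots with WebPlotDigitizer, otherwise copied from tables. Dose, route, subject details and medium were hand-curated from each paper, and sampling and analytical methods are those of the sources, often unreported.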

COc1ccc(C(=O)c2ccccc2)c(O)c1 [2-Hydroxy-4-methoxybenzophenone]
Settings | concentration in plasma [ng/mL]
Mouse [1] | 36.8
Mouse [2] | 134

Rat [3]
Settings | concentration in plasma [ng/mL]
0.25 h | 56.9
4 h | 26.2

O=N[O-] [Nitrite]
Rat [4]
Settings | concentration in plasma [ng/mL]
0.5 h | 20500
4 h | 4900

Settings | concentration in plasma [ng/mL]
Rat [5] | 1900

O=C(O)C(F)(F)C(F)(F)C(F)(F)C(F)(F)C(F)(F)C(F)(F)C(F)(F)F [Perfluorooctanoic acid]
Settings | concentration in brain [ng/g] | concentration in kidney [ng/g] | concentration in liver [ng/g]
Rat [6] | – | – | 676
Rat [7] | 1290 | – | –
Rat [8] | – | – | 727
Rat [9] | – | – | 51800
Rat [10] | – | – | 32900
Rat [11] | – | – | 59900
Rat [12] | – | – | 470
Rat [13] | – | 23700 | –
Rat [16] | – | 43100 | –
Rat [17] | – | 353 | –
Rat [18] | – | 360 | –

Settings | concentration in plasma [ng/mL]
Rat [14], 1 h | 2280
Rat [14], 24 h | 58.8
Rat [15], 0.25 h | 27.2
Rat [15], 6 h | 635
Rat [19], 0.5 h | 235
Rat [19], 9 h | 438
Rat [20], 1 h | 2620
Rat [20], 24 h | 86.7
Rat [21], 0.75 h | 332
Rat [21], 12 h | 524

O=S(=O)([O-])C(F)(F)C(F)(F)C(F)(F)C(F)(F)F.[K+] [Potassium Perfluorobutane Sulfonate]
Settings | concentration in liver [ng/g] | concentration in plasma [ng/mL]
Rat [22] | 27800 | –
Rat [23] | – | 6450
Rat [24] | – | 2530

Rat [25]
Settings | concentration in plasma [ng/mL]
0.5 h | 7030
9 h | 5080

CO [methanol]
human
Settings | concentration in urine [ng/mL]
0 h, 78 ppm | 3490
0 h, 158 ppm | 6700
0 h, 231 ppm | 9600
1.997 h, 300 mg/m^3, male | 7640
2 h, 78 ppm | 2290
2 h, 158 ppm | 5240
2 h, 231 ppm | 7600
2.005 h, 205 mg/m^3, male | 5340
2.035 h, 102 mg/m^3, male | 2420
3.995 h, 300 mg/m^3, male | 4350
4 h, 78 ppm | 1770
4 h, 102 mg/m^3, male | 1630
4 h, 158 ppm | 2690
4 h, 231 ppm | 4360
4.036 h, 205 mg/m^3, male | 2760
5.995 h, 102 mg/m^3, male | 1360
6 h, 78 ppm | 1470
6 h, 158 ppm | 1830
6 h, 231 ppm | 2400
6.026 h, 205 mg/m^3, male | 1810
6.031 h, 300 mg/m^3, male | 2430
10.88 h, 205 mg/m^3, male | 1280
10.91 h, 102 mg/m^3, male | 1090
10.94 h, 300 mg/m^3, male | 1480
11 h, 78 ppm | 1140
11 h, 158 ppm | 1360
11 h, 231 ppm | 1660
15.5 h, 231 ppm | 1030
15.71 h, 205 mg/m^3, male | 1140
53 s, 300 mg/m^3, male | 9620
65 s, 205 mg/m^3, male | 6690
67 s, 102 mg/m^3, male | 3420

human, during exposure
Settings | concentration in urine [ng/mL]
-8 h, 78 ppm | 572
-8 h, 158 ppm | 1030
-8 h, 231 ppm | 1340
-7.859 h, 300 mg/m^3, male | 802
-7.832 h, 102 mg/m^3, male | 802
-7.832 h, 205 mg/m^3, male | 802
-6.075 h, 300 mg/m^3, male | 4350
-6 h, 78 ppm | 1750
-6 h, 158 ppm | 3090
-6 h, 231 ppm | 4340
-5.977 h, 205 mg/m^3, male | 3090
-5.962 h, 102 mg/m^3, male | 1700
-4.073 h, 205 mg/m^3, male | 4890
-4.031 h, 300 mg/m^3, male | 6790
-4 h, 78 ppm | 2390
-4 h, 158 ppm | 4820
-4 h, 231 ppm | 6830
-3.984 h, 102 mg/m^3, male | 2500
-2.068 h, 205 mg/m^3, male | 5830
-2 h, 78 ppm | 3090
-2 h, 158 ppm | 5920
-2 h, 231 ppm | 8400
-1.993 h, 300 mg/m^3, male | 8430
-1.981 h, 102 mg/m^3, male | 3130
